This is an account of results in ChEMBL document CHEMBL1157729, “Structure-activity relationship and mechanism of action studies of manzamine analogues for the control of neuroinflammation and cerebral infections” (J Med Chem, 2010).

In test [1] the test system is Plasmodium yoelii. In words: Antiplasmodial activity against Plasmodium yoelii infected in perorally dosed mice (Mus musculus). The format is functional. The following applies: po.
The test system of test [2] is Mycobacterium intracellulare. The test is described as follows: Antimycobacterial activity against Mycobacterium intracellular ATCC 23068. It counts as functional, organism-based. The method in brief: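 Modified Franzblau method; samples serially diluted in 20% DMSO/saline, tested in duplicate; inoculum set by OD630; fluorescence read at 544ex/590em before and after incubation; ciprofloxacin drug control.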

Test [3] has as its system Mycobacterium tuberculosis. The test is described as follows: Antimycobacterial activity against Mycobacterium tuberculosis H37Rv. It counts as functional, organism-based.
The subject of test [4] is Candida albicans. The test is described as follows: Antifungal activity against Candida albicans ATCC 90028. It counts as functional, organism-based. The procedure, abridged:
(§1)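 Broth microdilution per modified CLSI method; samples serially diluted in 20% DMSO/saline, tested in duplicate; inocula set by OD630 of suspensions in incubation broth; growth read at 630 nm before and after incubation; amphotericin B drug control.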

For test [5], the system named is Cryptococcus neoformans. In words: Antifungal activity against Cryptococcus neoformans ATCC 90113. It counts as functional, organism-based. The method in brief:
as §1

Test [6] can be described thus: Antineuroinflammatory activity in LPS-stimulated rat neonatal microglia assessed as drug level causing 50% PMA-induced LDH release preincubated 15 mins prior to PMA challenge measured after 70 mins. The format is functional. The procedure, abridged:
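Neonatal rat microglia (2 × 10^5/well) primed with E. coli LPS 0.3 ng/mL for 17 h at 35.9 °C, washed with HBSS, given compound (0.01–10 μM) or DMSO 15 min, then PMA 1 μM; LDH read spectrophotometrically after 70 min; LDH50 relative to Triton X-100 (0.1%) release; duplicates.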
In general terms: Release of lactate dehydrogenase indicates damage to the cell membrane.

Test [7] can be described thus: (§2) Antineuroinflammatory activity in LPS-stimulated rat neonatal microglia assessed as inhibition of PMA-induced TXB2 production preincubated 15 mins prior to PMA challenge measured after 70 mins. The format is functional, cell-based.
The test system of test [8] is Plasmodium falciparum. In words: Antiplasmodial activity against chloroquine-resistant Plasmodium falciparum W2 after 72 hrs by LDH assay. It counts as functional, organism-based. The conditions noted are these: Plasmodium falciparum, W2, 72 h; read-out: IC50.
The test system of test [9] is Mycobacterium intracellulare. In words: Ratio of IC50 for drug to ciprofloxacin against Mycobacterium intracellular ATCC 23068. The format is functional.
The subject of test [10] is Plasmodium falciparum. The test is described as follows: Antiplasmodial activity against chloroquine-sensitive Plasmodium falciparum D6 after 72 hrs by LDH assay. It counts as functional, organism-based. The following applies: Plasmodium falciparum, D6, 72 h; read-out: IC50.
Test [11] is described as follows: (§3) Antineuroinflammatory activity in LPS-stimulated rat neonatal microglia assessed as inhibition of PMA-induced superoxide anion production preincubated 15 mins prior to PMA challenge measured after 70 mins. The format is functional, cell-based.
Test [12] has as its system Vero. In words: Cytotoxicity against african green monkey Vero cells after 48 hrs by neutral red assay. It counts as cell-based. The following applies: chlorocebus sabaeus. The procedure, abridged:
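Vero cells seeded at 25,000/well and grown 24 h, then exposed to serially diluted samples for 48 h. Viable cells measured by neutral red assay, with doxorubicin as positive control. IC50 taken from dose-response curves.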

The test system of test [13] is Plasmodium berghei. In words: Antiplasmodial activity against Plasmodium berghei NK65 infected in Swiss Webster mice (Mus musculus) assessed as average parasitaemia at 200 mg/kg, perorally administered 1 day after infection measured after 14 days post infection. It counts as functional. The conditions noted are these: route oral. The procedure, abridged:
(§4)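 Male Swiss Webster mice (18-20 g), at least 5 per group, were inoculated ip with 2×10^7 P. berghei NK-65-parasitized red cells from a donor mouse and given a single oral dose (100 μl). Stock was made in SSV or 0.1 M HCl and diluted in SSV or 0.01 M HCl. Parasitemia was read from Giemsa-stained tail blood smears from day 5 to day 28. Cure meant no parasitemia through day 28.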

Test [14] has as its system Plasmodium berghei. The test is described as follows: Antiplasmodial activity against Plasmodium berghei NK65 infected in Swiss Webster mice (Mus musculus) assessed as parasitaemia cure at 200 mg/kg, perorally administered 1 day after infection measured after 28 days post infection. The format is functional. The following applies: route oral. The procedure, abridged: as §4

In test [15] the test system is Plasmodium berghei. In words: Antiplasmodial activity against Plasmodium berghei NK65 infected in Swiss Webster mice (Mus musculus) assessed as average parasitaemia at 200 mg/kg, perorally administered 1 day after infection measured after 28 days post infection. It counts as functional. The conditions noted are these: route oral. The method in brief: (§5)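 Male Swiss Webster mice (18-20 g, ≥5/group) inoculated i.p. with 2×10^7 P. berghei NK-65 parasitized RBC, given a single oral dose (100 μl, SSV or dilute HCl vehicle); parasitemia by Giemsa-stained tail blood smears days 5–28; activity as % decrease versus untreated controls on day 5.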

The test system of test [16] is Plasmodium berghei. The test is described as follows: Antiplasmodial activity against Plasmodium berghei NK65 infected in Swiss Webster mice (Mus musculus) assessed as average parasitaemia at 200 mg/kg, perorally administered 1 day after infection measured after 5 days post infection. The format is functional. The conditions noted are these: route oral. The procedure, abridged:
as §4

The test system of test [17] is Plasmodium berghei. In words: Antiplasmodial activity against Plasmodium berghei NK65 infected in Swiss Webster mice (Mus musculus) assessed as average parasitaemia at 200 mg/kg, perorally administered 1 day after infection measured after 21 days post infection. It counts as functional. The following applies: route oral. The method in brief: as §4
Test [18] deals with Plasmodium berghei. In words: Antiplasmodial activity against Plasmodium berghei NK65 infected in Swiss Webster mice (Mus musculus) assessed as inhibition of parasitaemia at 200 mg/kg, perorally administered 1 day after infection measured after 5 days post infection. The format is functional. Further details: Activity: scale not given: the % may be the effect or the level left. The conditions noted are these: route oral. The method in brief:
as §5

Test [19] relates to Plasmodium berghei. The test is described as follows: Antiplasmodial activity against Plasmodium berghei NK65 infected in Swiss Webster mice (Mus musculus) assessed as average parasitaemia at 200 mg/kg, perorally administered 1 day after infection measured after 10 days post infection. The conditions noted are these: route oral. It counts as functional. The procedure, abridged: as §5

Test [20] relates to Microglia. The description is as §2. The format is functional, cell-based.
Test [21] concerns Microglia. The test is described as §3. The format is functional, cell-based.

Values after ≈ are worked out from the molar mass of the structure shown. Active and inactive are the calls of the source. The rule behind the calls is not given here.

Consider `C[C@H]1[C@H](OC(=O)CCC(=O)[O-])O[C@@H]2O[C@@]3(C)CC[C@H]4[C@H](C)CC[C@@H]1[C@@]24OO3.[Na+]` [SODIUM ARESUNATE], for which, in test [1], the 50% effective dose (ED50) worked out at 4.1 mg/kg and the ED90 worked out at 17 mg/kg.
With `COC(=O)c1cc2c([nH]c3ccccc32)c(C2=C[C@@]3(O)CC/C=C\CCCCN4CC[C@@H]2[C@]2(C[C@@H]5/C=C\CCCCN5[C@H]23)C4)n1`, the IC50 is less than 0.02 µg/mL in test [2]; 20 µg/mL (≈ 33 µM) in test [4]; 2 µg/mL (≈ 3.3 µM) in test [5]; 110 nM in [7]; 0.015 µg/mL (≈ 0.0247 µM) in [8]; 0.011 µg/mL (≈ 0.0181 µM) in test [10]. The 50% inhibitory concentration (IC50) in [11] is 30 nM; in test [12] it was 0.2 µg/mL (≈ 0.33 µM). The compound further showed an MIC in [3] of more than 64 µg/mL. For the same compound, in test [6], the Activity was more than 10 µM. Further, the “Ratio IC50” value in test [9] is 5.
Take `CCN(CC)CCCC(C)Nc1ccnc2cc(Cl)ccc12` (stereo unspecified) [CHLOROQUINE]: the Activity is 0.2% in test [13]; 80% in test [14]; 8% in test [15]; 0% in test [16]; 4% in test [17]; 100% in test [18].
Take `C=C[C@H]1CN2CC[C@H]1C[C@H]2[C@H](O)c1ccnc2ccc(OC)cc12` [QUININE]: the Activity stood at 32% in test [13]; 14% in test [19]; 0% in [14]; 7.3% in [16]; 45% in test [17]; 26% in test [18].
Turning to `Oc1cccc2c1[nH]c1c(C3=C[C@@]4(O)CCCCCCCCN5CC[C@@H]3[C@]3(C[C@@H]6CCCCCCN6[C@H]34)C5)nccc12` [15,16,32,33-TETRAHYDRO-8-HYDROXYMANZAMINE A], the IC50 in [2] was determined as 0.1 µg/mL (≈ 0.176 µM); in [4] it was 6 µg/mL (≈ 10.5 µM); in [5] it was 1.5 µg/mL (≈ 2.64 µM); in test [7], 1970 nM; in test [8], 0.62 µg/mL (≈ 1.09 µM); in [10] it was 0.09 µg/mL (≈ 0.158 µM). The half-maximal inhibitory concentration (IC50) in [11] was more than 10000 nM. In [3], this compound had a minimal inhibitory concentration (MIC) of 24 µg/mL (≈ 42.2 µM). The Activity in test [6] was more than 10 µM. The outcome in test [20] and in [21] was inactive.

The ED50 is the dose at which the effect has come halfway, by size or by number of responders. By IC50 is commonly meant the concentration that inhibits the measured activity by half. The term MIC denotes the least concentration at which growth counts as inhibited.
